Test results reported in article PMC5615155 (Toxicology Reports, 2017).

What was measured:
CYP1A2 = molecular target: T1, CYP1A2 (Homo sapiens, UniProt P05177); experiment: CYP inhibition, spectrofluorimetric; format: biochemical; details: recombinant human CYP1A2 expressed in insect Sf9 cells
T1 sequence (P05177 1-516): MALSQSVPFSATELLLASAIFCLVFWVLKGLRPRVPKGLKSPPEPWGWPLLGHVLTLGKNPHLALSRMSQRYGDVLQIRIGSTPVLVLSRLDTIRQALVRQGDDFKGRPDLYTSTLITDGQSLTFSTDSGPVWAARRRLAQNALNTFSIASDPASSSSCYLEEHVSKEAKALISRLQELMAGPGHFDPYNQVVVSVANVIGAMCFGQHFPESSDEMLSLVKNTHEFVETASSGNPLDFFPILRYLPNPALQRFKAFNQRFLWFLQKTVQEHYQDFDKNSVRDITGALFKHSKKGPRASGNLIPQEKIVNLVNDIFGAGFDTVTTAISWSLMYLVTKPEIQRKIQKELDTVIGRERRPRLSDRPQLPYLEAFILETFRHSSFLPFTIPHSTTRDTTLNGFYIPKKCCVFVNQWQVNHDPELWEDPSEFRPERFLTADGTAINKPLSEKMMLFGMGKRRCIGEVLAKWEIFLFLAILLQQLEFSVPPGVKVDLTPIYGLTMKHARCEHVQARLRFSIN
Summary of the method: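 Inhibition was assayed with recombinant human CYP isoforms expressed in insect Sf9 cells. Turnover of spectrofluorimetric substrates was read by fluorescence. Test compound was tested at a single concentration of 10 μM.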

[1] = dose range-finding developmental toxicity study; format: in vivo, Crl:CD(SD) rats

SMILES | inhibition at 10 μM (CYP1A2) | external developmental malformations or variations in fetuses ([1]; 125–1000 mg/kg bw/day) | Findings ([1]; 125–1000 mg/kg bw/day oral gavage, GD 6–20)
Cc1cc(C(=O)NC(C)(C)COc2cccc3c2C(N)=NS(=O)(=O)N3)cc(C)n1 [S2218, N-(1-((4-amino-2,2-dioxido-1H-benzo[c][1,2,6]thiadiazin-5-yl)oxy)-2-methylpropan-2-yl)-2,6-dimethylisonicotinamide] | ≤ 7% |  | 
Cc1cc(C(=O)NC(C)(C)COc2cccc3c2C(N)=NS(=O)(=O)N3)cc(C)n1.O=S(=O)(O)O [S8069] |  | No external developmental malformations or variations were observed | No maternal toxicity or effect on intrauterine growth up to 1000 mg/kg bw/day
